Calls of active or inactive are those of the source. No cut-off for these calls is given here.
How the values were obtained:
[1] = target: DNA topoisomerase 2-alpha (Homo sapiens) (UniProt P11388); assay: Inhibition of human Topo 2-mediated relaxation of supercoiled pBR322 plasmid at 25 to 50 uM after 30 mins by agarose gel electrophoresis
[2] = target: T1, DNA topoisomerase 1 (Homo sapiens) (UniProt P11387); assay: Inhibition of Topo 1 (unknown origin)-mediated relaxation of supercoiled pBR322 plasmid at 25 uM after 30 mins by agarose gel electrophoresis
T1 sequence (whole entry): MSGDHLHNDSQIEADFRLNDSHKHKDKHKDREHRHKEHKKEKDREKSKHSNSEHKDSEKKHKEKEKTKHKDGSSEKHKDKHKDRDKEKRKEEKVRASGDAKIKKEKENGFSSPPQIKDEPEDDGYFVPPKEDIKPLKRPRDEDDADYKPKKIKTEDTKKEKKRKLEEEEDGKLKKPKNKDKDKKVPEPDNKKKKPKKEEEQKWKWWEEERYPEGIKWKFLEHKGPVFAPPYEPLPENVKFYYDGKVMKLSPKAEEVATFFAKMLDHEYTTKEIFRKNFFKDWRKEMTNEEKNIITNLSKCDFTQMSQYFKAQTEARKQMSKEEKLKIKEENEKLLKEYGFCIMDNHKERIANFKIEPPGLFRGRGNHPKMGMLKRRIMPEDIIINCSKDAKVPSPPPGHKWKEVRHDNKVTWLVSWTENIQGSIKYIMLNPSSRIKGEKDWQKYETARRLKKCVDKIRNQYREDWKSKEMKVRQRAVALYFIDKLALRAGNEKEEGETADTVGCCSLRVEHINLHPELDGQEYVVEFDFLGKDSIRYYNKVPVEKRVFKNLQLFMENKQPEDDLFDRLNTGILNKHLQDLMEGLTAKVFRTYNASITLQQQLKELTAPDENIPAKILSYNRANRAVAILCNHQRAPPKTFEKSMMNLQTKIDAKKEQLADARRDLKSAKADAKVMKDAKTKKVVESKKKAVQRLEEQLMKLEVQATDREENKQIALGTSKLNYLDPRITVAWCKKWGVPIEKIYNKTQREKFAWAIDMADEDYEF
In short: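 Topo I with supercoiled pBR322 and compound, 30 min at 37 °C. Stopped with SDS/bromophenol blue/glycerol dye; run on 1% agarose gel in TAE for 1 h and stained with Gel Red.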

HeLa = assay: Cytotoxicity against human HeLa cells after 48 hrs by MTT assay; format: functional, cell-based
In short: (§1)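 Cells seeded 1 × 10^4 per well and incubated overnight, then given compound at 0–50 µM for 48 h. MTT added (20 µL of 5 mg/mL stock) for 4 h at 37 °C; formazan dissolved in DMSO, absorbance read at 570 nm. Triplicates; IC50 from mean OD versus concentration curves.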

[3] = Cytotoxicity against human HL60 cells after 48 hrs by MTT assay; format: functional, cell-based; settings: HL-60, 48 h; in short: as §1
K562 = assay: Cytotoxicity against human K562 cells after 48 hrs by MTT assay; format: functional, cell-based; settings: K562, 48 h; in short: as §1
A549 = assay: Cytotoxicity against human A549 cells after 48 hrs by MTT assay; format: functional, cell-based; settings: A549, 48 h; in short: as §1
[4] = target: DNA topoisomerase 2-alpha (Homo sapiens) (UniProt P11388); assay: Inhibition of human Topo 2-mediated relaxation of supercoiled pBR322 plasmid at 25 uM after 30 mins by agarose gel electrophoresis
[5] = target: DNA topoisomerase 2-alpha (Homo sapiens) (UniProt P11388); assay: Inhibition of human Topo 2 ATPase domain expressed in yeast BCY123 strain at 25 uM after 1 hr by nonisotopic malachite green assay
In short: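 Human Topo II ATPase domain overexpressed in yeast BCY123 and purified. Assay buffer: 100 mM Tris-HCl pH 7.4, 20 mM KCl, 6 mM MgCl2. Reaction of 25 µL with compound, started with 1 mM ATP, 1 h at 37 °C. Phosphate detected with malachite green at OD620. No-enzyme background set as 100% inhibition and enzyme-only as 0%.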

[6] = target: T2, DNA topoisomerase (Bos taurus) (UniProt A0JN73); assay: Induction of calf thymus Topo 1-pBR322 DNA cleavage complex formation assessed as nicked DNA formation after 30 mins by agarose gel electrophoresis
T2 sequence (whole entry): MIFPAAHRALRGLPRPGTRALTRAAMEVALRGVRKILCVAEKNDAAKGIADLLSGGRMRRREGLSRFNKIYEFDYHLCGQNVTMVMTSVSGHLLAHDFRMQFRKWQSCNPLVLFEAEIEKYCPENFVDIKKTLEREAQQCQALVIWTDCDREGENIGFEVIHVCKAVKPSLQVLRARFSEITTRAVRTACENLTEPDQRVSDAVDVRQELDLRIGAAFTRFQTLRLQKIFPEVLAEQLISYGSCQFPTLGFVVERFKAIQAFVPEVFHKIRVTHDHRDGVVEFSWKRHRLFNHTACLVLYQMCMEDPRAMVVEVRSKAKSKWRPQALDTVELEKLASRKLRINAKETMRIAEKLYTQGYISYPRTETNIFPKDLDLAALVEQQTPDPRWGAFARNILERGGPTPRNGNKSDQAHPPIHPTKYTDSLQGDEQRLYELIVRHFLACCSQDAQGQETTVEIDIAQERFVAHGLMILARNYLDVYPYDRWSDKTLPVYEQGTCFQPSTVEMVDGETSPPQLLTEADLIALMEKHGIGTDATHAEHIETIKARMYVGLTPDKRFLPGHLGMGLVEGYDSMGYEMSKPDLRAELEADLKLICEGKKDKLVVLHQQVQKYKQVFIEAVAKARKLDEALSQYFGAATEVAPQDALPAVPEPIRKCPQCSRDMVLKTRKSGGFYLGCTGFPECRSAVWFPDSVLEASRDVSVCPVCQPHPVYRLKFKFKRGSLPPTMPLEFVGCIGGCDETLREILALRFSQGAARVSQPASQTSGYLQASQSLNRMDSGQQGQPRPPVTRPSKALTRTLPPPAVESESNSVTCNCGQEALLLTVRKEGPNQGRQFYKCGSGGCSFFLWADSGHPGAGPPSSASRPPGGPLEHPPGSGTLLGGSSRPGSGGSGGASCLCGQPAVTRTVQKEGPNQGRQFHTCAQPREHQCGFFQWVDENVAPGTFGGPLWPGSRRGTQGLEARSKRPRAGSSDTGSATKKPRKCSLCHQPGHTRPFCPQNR
In short: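 Calf thymus Topo I (10 units) with 0.1 µg supercoiled pBR322 and 0.5–50 µM compound in Topo I buffer (pH 7.5) for […]. Complexes trapped with SDS then NaEDTA, followed by proteinase K for 30 min at 45 °C. Samples run on 1% agarose gel containing 0.5 µg/mL ethidium bromide. Nicked DNA quantified by optical density.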

[7] = target: T1, DNA topoisomerase 1 (Homo sapiens); assay: Induction of Topo 1-DNA cleavage complex formation in human HL60 cells after 1 hr by ICE assay; format: cell-based; settings: HL-60
In short: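 Mid-log phase HL-60 cells exposed to 2, 5 or 10 µM compound (DMSO vehicle 1.0% v/v) for 1 h, then lysed in DNAzol. DNA was ethanol-precipitated, redissolved and quantified. 2 µg DNA in 25 mM NaH2PO4 pH 6.5 was blotted onto nitrocellulose. Covalent Topo I was probed with rabbit anti-human Topo I (1:1000) and HRP secondary (1:3000), read by chemiluminescence.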

Sequence of DNA topoisomerase 2-alpha (Homo sapiens) (P11388 whole entry, the tested form may be a part): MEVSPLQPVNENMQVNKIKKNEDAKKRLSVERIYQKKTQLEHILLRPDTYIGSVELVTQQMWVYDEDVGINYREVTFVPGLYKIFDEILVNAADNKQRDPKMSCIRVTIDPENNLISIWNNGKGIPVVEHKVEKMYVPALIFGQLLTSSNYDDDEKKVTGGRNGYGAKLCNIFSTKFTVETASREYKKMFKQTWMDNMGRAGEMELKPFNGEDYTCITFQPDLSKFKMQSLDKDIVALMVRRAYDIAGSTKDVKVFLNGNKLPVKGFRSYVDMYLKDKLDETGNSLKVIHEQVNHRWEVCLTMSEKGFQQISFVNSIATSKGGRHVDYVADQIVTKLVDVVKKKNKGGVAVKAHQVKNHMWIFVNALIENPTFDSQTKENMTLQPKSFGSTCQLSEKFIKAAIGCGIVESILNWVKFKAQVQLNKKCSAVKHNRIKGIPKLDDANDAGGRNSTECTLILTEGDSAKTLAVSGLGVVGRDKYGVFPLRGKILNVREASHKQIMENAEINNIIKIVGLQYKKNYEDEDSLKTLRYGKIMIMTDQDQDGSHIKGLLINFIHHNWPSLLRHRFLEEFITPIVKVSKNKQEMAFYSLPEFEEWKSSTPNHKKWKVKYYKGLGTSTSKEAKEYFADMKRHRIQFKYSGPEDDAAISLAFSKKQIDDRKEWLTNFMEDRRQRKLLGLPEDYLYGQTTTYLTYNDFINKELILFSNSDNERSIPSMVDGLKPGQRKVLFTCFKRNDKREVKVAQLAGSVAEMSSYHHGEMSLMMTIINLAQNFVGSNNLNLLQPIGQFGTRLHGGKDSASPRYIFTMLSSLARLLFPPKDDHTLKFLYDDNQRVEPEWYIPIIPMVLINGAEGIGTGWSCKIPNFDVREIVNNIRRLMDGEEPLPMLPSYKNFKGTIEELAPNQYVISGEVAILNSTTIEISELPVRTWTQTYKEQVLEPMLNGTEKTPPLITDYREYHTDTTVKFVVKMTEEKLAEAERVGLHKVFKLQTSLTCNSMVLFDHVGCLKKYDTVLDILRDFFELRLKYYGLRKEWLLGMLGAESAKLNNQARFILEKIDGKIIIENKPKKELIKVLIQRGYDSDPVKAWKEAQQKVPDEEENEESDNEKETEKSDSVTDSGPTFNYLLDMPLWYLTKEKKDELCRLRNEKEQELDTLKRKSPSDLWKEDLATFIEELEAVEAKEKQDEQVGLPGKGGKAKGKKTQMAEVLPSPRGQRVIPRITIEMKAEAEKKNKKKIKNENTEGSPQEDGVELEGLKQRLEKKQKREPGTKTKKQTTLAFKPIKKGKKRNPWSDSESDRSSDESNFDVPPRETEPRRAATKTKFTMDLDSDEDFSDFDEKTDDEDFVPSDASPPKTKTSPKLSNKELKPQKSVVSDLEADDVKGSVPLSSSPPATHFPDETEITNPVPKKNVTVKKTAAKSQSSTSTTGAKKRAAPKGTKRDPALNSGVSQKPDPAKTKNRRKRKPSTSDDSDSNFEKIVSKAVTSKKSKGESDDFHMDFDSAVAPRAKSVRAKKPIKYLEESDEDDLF

SMILES	Topo 2 inhibition (active/not active) [1]	Topo I relaxation inhibition (active/not active) [2]	IC50 (HeLa) [µM]	IC50 [3] [µM]	IC50 (K562) [µM]	IC50 (A549) [µM]	Topo 2 inhibition (active/not active) [4]	inhibition [5] [%]	Activity [6]	Activity [7]
O=c1cc2n(CCN3CCCCC3)c3ccccc3nc-2c2ccccc12	Active	inactive	32	0.93	25.2	37.3				
CN(C)CCCn1c2cc(=O)c3ccccc3c-2nc2ccccc21	Active	Active	8.41	0.21	5.93	13.5				
CCN(CC)CCCn1c2cc(=O)c3ccccc3c-2nc2ccccc21			44.5	1.5	24.8	37.4				
O=c1cc2n(CCCN3CCCC3)c3ccccc3nc-2c2ccccc12			30.3	0.22	25.2	35.7				
O=c1cc2n(CCCN3CCOCC3)c3ccccc3nc-2c2ccccc12			> 50	1.28	25.2	45.4				
COc1cc([C@@H]2c3cc4c(cc3[C@@H](O[C@@H]3O[C@@H]5CO[C@@H](C)O[C@H]5[C@H](O)[C@H]3O)[C@H]3COC(=O)[C@H]23)OCO4)cc(OC)c1O [ETOPOSIDE]			0.54	0.06	1.64	8.91				
COc1ccc2c3nc4ccccc4n(CCN(C)C)c-3cc(=O)c2c1			18.9	2.85	18.4	38.5				
CN(C)CCCn1c2cc(=O)c3ccccc3c-2nc2cccnc21		inactive	4.52	0.62	36.8	20.4	inactive			
O=c1cc2n(CCCN3CCCCC3)c3ccccc3nc-2c2ccccc12	Active	inactive	27.4	0.52	10.3	33				
CCCn1c2cc(=O)c3ccccc3c-2nc2ccccc21	inactive		> 50	32.1	> 40	> 50				
CCN(CC)CCn1c2cc(=O)c3ccccc3c-2nc2ccccc21			25.4	0.31	25.6	29.2				
COc1ccc2c(=O)cc3n(CCCN(C)C)c4ccccc4nc-3c2c1		Active	29.9	0.22	7.13	33	Active			
CN1CCN(CCCn2c3cc(=O)c4ccccc4c-3nc3ccccc32)CC1			26.7	1.22	24	23.6				
CCN(CC)CCCn1c2cc(=O)c3cc(OC)ccc3c-2nc2ccccc21		inactive	25.9	0.23	22	22.9				
COc1ccc2nc3c4ccccc4c(=O)cc-3n(CCCN(C)C)c2c1		Active	5.51	0.18	5.53	30.5				
COc1ccc2c(c1)nc1c3ccc(OC)cc3c(=O)cc-1n2CCCN(C)C		inactive	6.52	0.65	22	34.5				
O=C1C=CC(=O)c2ccccc21								56		
COc1ccc2c(c1)nc1c3ccccc3c(=O)cc-1n2CCCN(C)C		inactive	24.9	0.96	20.2	25.9				
O=c1cc2n(CCCN3CCCCC3)c3ncccc3nc-2c2ccccc12		inactive	20.4	0.63	38.4	19.9	inactive			
CCN(CC)CCCCn1c2cc(=O)c3ccccc3c-2nc2ccccc21			29.4	0.22	26	18.9				
O=c1cc2n(CCN3CCOCC3)c3ccccc3nc-2c2ccccc12			> 50	6.91	> 40	> 50				
CN1CCN(CCn2c3cc(=O)c4ccccc4c-3nc3ccccc32)CC1		Active	28.9	0.38	21.6	25.3				
COc1ccc2c3nc4ccccc4n(CCCN(C)C)c-3cc(=O)c2c1		inactive	28.4	0.15	6.12	24.6				
CC[C@@]1(O)C(=O)OCc2c1cc1n(c2=O)Cc2cc3ccccc3nc2-1 [CAMPTOTHECIN]			11.6	0.07	5.37	26.4			Dose-dependent effect	Dose-dependent effect
COc1ccc2c3nc4cc(Cl)ccc4n(CCCN(C)C)c-3cc(=O)c2c1			43	6.43	22.8	31.5				
CN(C)CCCn1c2cc(=O)c3ccccc3c-2nc2cc(Cl)ccc21			29.6	1.08	20.4	38.4				
CN(C)CCn1c2cc(=O)c3ccccc3c-2nc2ccccc21	Active	Active	9.91	0.31	24.6	22.3				
